The nature of experiment [1]: Her2 expression decrease, cell viability multiplex – SKBR3 breast tumor cells, AlphaScreen, ATP viability, primary screen (AID 461;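 active = Her2 level under about 52% in both replicate screens, with viability over 70% of control, limit read from the data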;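 as to Her2 level: lower value means less Her2 protein in the cells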;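 as to viability: percent of carrier control wells set as 100% viability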). The note with it: SKBR3 Her2 protein level, 18-24 h, measured here: SKBR3 viability, ATP luminescence, at 10 µM.
Experiment [2] deals with Receptor tyrosine-protein kinase erbB-2 (Homo sapiens) (UniProt P04626). The description is as above. The note with it: 18-24 h, at 10 µM, stronger effect = lower value.
The nature of experiment [3]: reduced viability of SK-BR-3 breast cancer cells – cell-based, 24 h, human, pilot screen (AID 572;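 active = viability at or below 10% of carrier control in both of two separate runs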;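 also: compound exposure lasted between 18 and 24 h rather than exactly 24 h; 100% = carrier-treated control wells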). The note with it: SK-BR-3 viability, CellTiter-Glo luminescence, at 10 µM, stronger effect = lower value. On the technique in general: In ATP-based viability assays light output follows the ATP content of the culture.
The nature of experiment [4]: HUVEC growth inhibition – cell-based, human, primary screen (AID 575;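 active = viability at or below 30% in both replicate assays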;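 also: 100% = median of untreated cell wells with 0.1% DMSO on each plate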). The note with it: HUVEC proliferation, CellTiter-Glo luminescence, 72 h; at 10 µM; stronger effect = lower value. The essentials:
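Timing: 72 h treatment at 37 °C; material: HUVEC primary cells; technique: CellTiter-Glo luminescence measuring cellular ATP; controls: vehicle and MePR control wells; measure: percent of median DMSO-control luminescence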

The nature of experiment [5]: H69AR cell proliferation blockers – human, duplicate replicates, primary screen (AID 580;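 active = viability at or under a set limit in both replicates, limit being median viability minus 3 SD, cut at about 48% in these data, passing the limit was not always enough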;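 also: 100% = mean luminescence of untreated wells and 0% = no signal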). The following applies: H69AR lung tumor cells viability, ATP luminescence, 72 h; at 10 µM; stronger effect = lower value.
Experiment [6] can be described thus: MRP1 drug-resistance reversers in H69AR cells – cell-based, doxorubicin co-treatment, pilot screen (AID 601). The note with it: CellTiter-Glo, 72 h, at 10 µM; for differential viability (reversal): stronger effect = higher value.
The nature of experiment [7]: yeast transport mutant growth inhibition pilot in 384-well plates, post-Golgi transport modulator project (AID 636; in the data active = inhibition above about 31%). The following applies: absorbance 615 nm, about 18 h, stronger effect = higher value.
The nature of experiment [8]: growth suppression of yeast trafficking mutant, preliminary HTS, modulators of trafficking downstream of Golgi apparatus project, 1536-format plate, OD 615 nm (AID 637; in the data active = inhibition above about 30%). The following applies: yeast transport mutant growth, absorbance 615 nm, 18 h; stronger effect = higher value.
The mark [9] stands for this setting: H69AR cells + 2 uM doxorubicin, measured here: viability with 2 uM doxorubicin, stronger effect = lower value.
Setting [10] is: H69AR cells, compound alone cytotoxicity.

Structures are written as SMILES. Calls of active or inactive are those of the source.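 The calls were made as follows, unless noted: active = viability loss from added drug above about 55%, and viability with drug at most 40%, in both replicates (limit read from the data, passing the limit was not always enough); inconclusive = both conditions met in only one replicate; inactive = neither replicate meets both conditions.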

As a reminder, the viability is a read-out of living cells in per cent, often relative to untreated cells. As a reminder, the inhibition is the relative decrease from the control value, in per cent.

Chain of Receptor tyrosine-protein kinase erbB-2 (Homo sapiens) (P04626 whole entry, looked up): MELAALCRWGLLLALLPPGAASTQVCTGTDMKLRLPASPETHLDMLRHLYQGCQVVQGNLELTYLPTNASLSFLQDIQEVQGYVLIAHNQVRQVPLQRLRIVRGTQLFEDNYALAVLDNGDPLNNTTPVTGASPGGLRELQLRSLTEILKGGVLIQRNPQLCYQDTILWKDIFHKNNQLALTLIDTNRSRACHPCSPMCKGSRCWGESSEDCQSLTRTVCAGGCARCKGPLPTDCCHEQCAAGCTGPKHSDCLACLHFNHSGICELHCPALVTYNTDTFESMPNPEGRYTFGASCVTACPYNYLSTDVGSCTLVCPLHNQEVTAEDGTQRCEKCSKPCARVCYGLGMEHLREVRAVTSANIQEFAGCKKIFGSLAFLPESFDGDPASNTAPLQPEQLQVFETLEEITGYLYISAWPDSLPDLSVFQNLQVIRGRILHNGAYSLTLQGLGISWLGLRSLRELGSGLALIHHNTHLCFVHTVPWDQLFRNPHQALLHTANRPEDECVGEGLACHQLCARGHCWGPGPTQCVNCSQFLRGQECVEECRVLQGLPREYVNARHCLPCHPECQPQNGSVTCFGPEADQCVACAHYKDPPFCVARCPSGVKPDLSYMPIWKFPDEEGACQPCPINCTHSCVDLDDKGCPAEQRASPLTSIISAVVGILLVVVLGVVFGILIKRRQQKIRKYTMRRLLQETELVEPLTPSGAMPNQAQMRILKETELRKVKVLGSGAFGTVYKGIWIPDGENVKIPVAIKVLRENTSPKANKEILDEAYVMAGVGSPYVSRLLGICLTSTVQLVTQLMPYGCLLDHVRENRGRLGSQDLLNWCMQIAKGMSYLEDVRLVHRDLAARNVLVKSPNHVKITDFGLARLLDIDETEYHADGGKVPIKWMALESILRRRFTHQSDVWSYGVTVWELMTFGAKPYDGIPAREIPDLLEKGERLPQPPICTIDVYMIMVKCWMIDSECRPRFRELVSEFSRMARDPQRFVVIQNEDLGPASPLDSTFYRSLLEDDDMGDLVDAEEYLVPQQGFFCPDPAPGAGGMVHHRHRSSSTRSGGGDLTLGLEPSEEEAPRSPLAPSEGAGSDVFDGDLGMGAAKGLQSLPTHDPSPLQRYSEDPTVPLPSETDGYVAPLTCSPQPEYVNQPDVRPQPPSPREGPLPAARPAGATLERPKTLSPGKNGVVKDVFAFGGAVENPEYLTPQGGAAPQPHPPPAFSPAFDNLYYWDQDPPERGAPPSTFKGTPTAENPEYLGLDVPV

Regarding `CCCCc1nc(NCCNC(=O)c2ccco2)c(C#N)c2c1CSC(C)(C)C2`, the viability in experiment [1] is 84.5%; in experiment [3], 84.5% (inactive); in experiment [4], 78.7% (inactive); in experiment [5] it was 86.7% (inactive); in experiment [6] (setting [9]), 70.9%; in experiment [6] (setting [10]), 86.7%. Besides, in experiment [2], the Her2 level was 100% (inactive). Also, the differential viability (reversal) in experiment [6] (H69AR cells + 2 uM doxorubicin) is 15.8% (inactive). In addition, the inhibition in experiment [7] is -5.2% (inactive); in experiment [8], -7.38% (inactive).
For the compound `O=C(/C=N/O)Nc1cccnc1`, the viability is 110% in experiment [1]; 110% (inactive) in experiment [3]; 91.3% (inactive) in experiment [4]; 83.2% (inactive) in experiment [5]; 89.6% in experiment [6] (setting [9]); 83.2% in experiment [6] (setting [10]). Moreover, the Her2 level in experiment [2] is 90% (inactive). For the same compound, the differential viability (reversal) in experiment [6] (H69AR cells + 2 uM doxorubicin) is -6.35% (inactive). Also, the inhibition in experiment [7] was -1.84% (inactive); in experiment [8] it was 3.71% (inactive).
With `O=C(NCc1ccco1)C1CC(=O)N(c2ccc(F)cc2)C1` (stereo not given), the viability was 96.5% in experiment [1]; 96.5% (inactive) in experiment [3]; 108% (inactive) in experiment [4]; 108% (inactive) in experiment [5]; 91.5% in experiment [6] (setting [9]); 108% in experiment [6] (setting [10]). Besides, the Her2 level in experiment [2] was 97% (inactive). In experiment [6] (H69AR cells + 2 uM doxorubicin), the differential viability (reversal) is 16% (inactive). In addition, the results for the inhibition in experiment [7] and in experiment [8] were -0.93% (inactive) and -1.61% (inactive), respectively.
For `O=C(Nc1ccccc1-c1ccccc1)NC1CCN(CC(=O)N2CCOCC2)CC1`, the viability in experiment [1] is 98%; in experiment [3], 98% (inactive); in experiment [4] it was 91.7% (inactive); in experiment [5], 99.3% (inactive); in experiment [6] (setting [9]) it was 91.4%; in experiment [6] (setting [10]), 99.3%. The Her2 level in experiment [2] was 103% (inactive). The differential viability (reversal) in experiment [6] (H69AR cells + 2 uM doxorubicin) was 7.87% (inactive). Also, the inhibition in experiment [7] was -2.34% (inactive); in experiment [8] it was -3.11% (inactive).
Regarding `Cc1c(C(=O)OCC(C)C)[nH]c2c1C(=O)CC(c1ccco1)C2` (stereo not given), the viability in experiment [1] was 80.5%; in experiment [3], 80.5% (inactive); in experiment [4], 18.5% (active); in experiment [5], 24.1% (active); in experiment [6] (setting [9]) it was 46.6%; in experiment [6] (setting [10]), 24.1%. The Her2 level in experiment [2] was 58% (inactive). Also, in experiment [6] (H69AR cells + 2 uM doxorubicin), the differential viability (reversal) is -22.6% (inactive). The figures for the inhibition in experiment [7] and in experiment [8] were -1.2% (inactive) and -3.28% (inactive), respectively.
As for `COC(=O)c1cccc(NC(=O)NC2CCCN2S(=O)(=O)c2ccc(Cl)cc2)c1` (stereo not given), the viability in experiment [1] was 83%; in experiment [3], 83% (inactive); in experiment [4], 82.6% (inactive); in experiment [5], 94.1% (inactive); in experiment [6] (setting [9]), 82.7%; in experiment [6] (setting [10]), 94.1%. Besides, the Her2 level in experiment [2] was 75.5% (inactive). In addition, the differential viability (reversal) in experiment [6] (H69AR cells + 2 uM doxorubicin) is 11.4% (inactive). The inhibition in experiment [7] was -4.53% (inactive); in experiment [8], -7.05% (inactive).
Consider `CC(=O)N1CCN(C(C)=O)C1c1ccccc1`, for which the viability in experiment [1] is 93.5%; in experiment [3] it was 93.5% (inactive); in experiment [4] it was 77.9% (inactive); in experiment [5], 91.4% (inactive); in experiment [6] (setting [9]), 89.1%; in experiment [6] (setting [10]) it was 91.4%. Moreover, the Her2 level in experiment [2] was 136% (inactive). Besides, the differential viability (reversal) in experiment [6] (H69AR cells + 2 uM doxorubicin) is 2.34% (inactive). Further, the values for the inhibition in experiment [7] and in experiment [8] were 3.46% (inactive) and -7% (inactive), respectively.
As to `Cc1ccc2c(c1)-c1cc(C)nn1C(c1ccc3c(c1)OCO3)N2` (stereo not given), the viability in experiment [1] is 100%; in experiment [3], 100% (inactive); in experiment [4], 54% (inactive); in experiment [5], 87.2% (inactive); in experiment [6] (setting [9]), 98.4%; in experiment [6] (setting [10]), 87.2%. Moreover, the Her2 level in experiment [2] is 100% (inactive). Also, the differential viability (reversal) in experiment [6] (H69AR cells + 2 uM doxorubicin) was -11.2% (inactive). Further, the inhibition in experiment [7] is -2.76% (inactive); in experiment [8], -3.55% (inactive).
Consider `CCN(C(=O)COC(=O)c1cc(C)n(-c2ccc(F)cc2)c1C)C1CCS(=O)(=O)C1` (stereo not given), for which the viability in experiment [1] was 85.5%; in experiment [3], 85.5% (inactive); in experiment [4], 103% (inactive); in experiment [5], 103% (inactive); in experiment [6] (setting [9]) it was 104%; in experiment [6] (setting [10]), 103%. The Her2 level in experiment [2] is 93.5% (inactive). Besides, in experiment [6] (H69AR cells + 2 uM doxorubicin), the differential viability (reversal) is -0.795% (inactive). Moreover, the values for the inhibition in experiment [7] and in experiment [8] were -3.47% (inactive) and 1.61% (inactive), respectively.
For `O=C(Nc1cccc(C(F)(F)F)c1)c1cccnc1N1CCCC1`, the viability in experiment [1] is 99%; in experiment [3], 99% (inactive); in experiment [4], 102% (inactive); in experiment [5], 95% (inactive); in experiment [6] (setting [9]), 102%; in experiment [6] (setting [10]), 95%. In addition, in experiment [2], the Her2 level was 102% (inactive). In addition, the differential viability (reversal) in experiment [6] (H69AR cells + 2 uM doxorubicin) is -6.8% (inactive). The figures for the inhibition in experiment [7] and in experiment [8] were -2% (inactive) and -1.29% (inactive), respectively.
`CCc1ccc(C2CC(c3ccccc3)n3ncnc3N2)cc1` (stereo not given): the viability in experiment [1] was 80%; in experiment [3] it was 80% (inactive); in experiment [4], 83.1% (inactive); in experiment [5], 88.1% (inactive); in experiment [6] (setting [9]), 84.3%; in experiment [6] (setting [10]), 88.1%. Also, the Her2 level in experiment [2] was 86% (inactive). Besides, the differential viability (reversal) in experiment [6] (H69AR cells + 2 uM doxorubicin) was 3.85% (inactive). Further, the inhibition in experiment [7] was 3.59% (inactive); in experiment [8], 0.67% (inactive).
Regarding `CC(C)CCNC(=O)NC(=O)COc1ccccc1C#N`, the viability in experiment [1] is 92.5%; in experiment [3], 92.5% (inactive); in experiment [4], 112% (inactive); in experiment [5], 97.1% (inactive); in experiment [6] (setting [9]), 89.8%; in experiment [6] (setting [10]) it was 97.1%. The Her2 level in experiment [2] was 109% (inactive). Moreover, in experiment [6] (H69AR cells + 2 uM doxorubicin), the differential viability (reversal) was 7.26% (inactive). The inhibition was -3.78% (inactive) in experiment [7] and -5.4% (inactive) in experiment [8].
As to `C/C(N)=C(\C#N)C(=O)NCCc1ccccn1`, the viability in experiment [1] is 81%; in experiment [3] it was 81% (inactive); in experiment [4] it was 108% (inactive); in experiment [5] it was 114% (inactive); in experiment [6] (setting [9]), 107%; in experiment [6] (setting [10]) it was 114%. Also, in experiment [2], the Her2 level was 102% (inactive). Also, the differential viability (reversal) in experiment [6] (H69AR cells + 2 uM doxorubicin) was 7.44% (inactive). Besides, the inhibition in experiment [7] was -1.45% (inactive); in experiment [8] it was 1.48% (inactive).
Consider `COc1ccccc1-n1nnnc1SCc1ccccc1`, for which the viability in experiment [1] is 103%; in experiment [3], 103% (inactive); in experiment [4] it was 90.6% (inactive); in experiment [5], 97.1% (inactive); in experiment [6] (setting [9]), 80.3%; in experiment [6] (setting [10]), 97.1%. Moreover, the Her2 level in experiment [2] was 94% (inactive). For the same compound, in experiment [6] (H69AR cells + 2 uM doxorubicin), the differential viability (reversal) was 16.7% (inactive). The inhibition in experiment [7] was -4.27% (inactive); in experiment [8], 1.61% (inactive).
Consider `Cc1ccc(S(=O)(=O)CC(=O)N2CCCCCC2)cc1`, for which the viability in experiment [1] is 85.5%; in experiment [3], 85.5% (inactive); in experiment [4], 78.1% (inactive); in experiment [5], 92.7% (inactive); in experiment [6] (setting [9]) it was 90.7%; in experiment [6] (setting [10]) it was 92.7%. For the same compound, the Her2 level in experiment [2] was 100% (inactive). For the same compound, in experiment [6] (H69AR cells + 2 uM doxorubicin), the differential viability (reversal) is 1.99% (inactive). Besides, the inhibition in experiment [7] is -5% (inactive); in experiment [8], -6.07% (inactive).

Source of the values: PubChem BioAssay.
